Experiment [1] concerns MONO-MAC-6. The experiment can be described thus: Upregulation of CCL20 mRNA expression level in LPS-stimulated human MONO-MAC-6 cells at 5 uM preincubated for 30 mins followed by LPS stimulation measured after 4 hrs by oligonucleotide array hybridization assay (reference value: 10.69). It counts as functional.
The next experiment has as its system PBMC. As to the kind of experiment: Inhibition of TNFalpha-stimulated apoptosis in human PBMC assessed as apoptotic cells at 2 uM preincubated for 30 mins followed by TNFalpha stimulation measured after 4 hrs by YO-PRO-1/Hoechst 33342 staining based assay relative to control. It counts as functional. More on the design: scale not given: the % may be the effect or the level left. Summed up:
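PBMC pre-incubated 30 min with 2 μM compound, then stimulated with mmLDL (27 μg/mL; line 5) or TNFalpha (3 ng/mL; line 1) for 4 h. Apoptotic cells stained with YO-PRO-1 and all cells with Hoechst 33342. Each plate had control, stimulus, compound alone and compound plus stimulus; n = 3. Values are on a 0% (untreated control, corrected for spontaneous apoptosis) to 100% (stimulus alone) scale; means ± SE.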

In experiment [2] the test system is MONO-MAC-6. As to the kind of experiment: Upregulation of CXCL3 mRNA expression level in human MONO-MAC-6 cells at 5 uM incubated for 30 mins measured after 1 hr by oligonucleotide array hybridization assay relative to control. It counts as functional.
The test system of experiment [3] is MONO-MAC-6. As to the kind of experiment: Downregulation of CXCL2 mRNA expression level in human MONO-MAC-6 cells at 5 uM incubated for 30 mins measured after 4 hrs by oligonucleotide array hybridization assay relative to control. It counts as functional. Summed up:
(§1)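 Total RNA was isolated, transcribed and labeled with DY-647 dye, then co-hybridized with DY-548-labeled cDNA from untreated cells on an inflammation oligonucleotide chip (780 gene probes). Differential expression >1.5 was taken as significant.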

Experiment [4] relates to MONO-MAC-6. As to the kind of experiment: Upregulation of CXCL3 mRNA expression level in LPS-stimulated human MONO-MAC-6 cells at 5 uM preincubated for 30 mins followed by LPS stimulation measured after 2 hrs by oligonucleotide array hybridization assay (reference value: 3.24). It counts as functional.
Experiment [5] has as its target T1, Sphingomyelin phosphodiesterase (Homo sapiens, UniProt P17405).
T1 sequence (P17405 whole entry): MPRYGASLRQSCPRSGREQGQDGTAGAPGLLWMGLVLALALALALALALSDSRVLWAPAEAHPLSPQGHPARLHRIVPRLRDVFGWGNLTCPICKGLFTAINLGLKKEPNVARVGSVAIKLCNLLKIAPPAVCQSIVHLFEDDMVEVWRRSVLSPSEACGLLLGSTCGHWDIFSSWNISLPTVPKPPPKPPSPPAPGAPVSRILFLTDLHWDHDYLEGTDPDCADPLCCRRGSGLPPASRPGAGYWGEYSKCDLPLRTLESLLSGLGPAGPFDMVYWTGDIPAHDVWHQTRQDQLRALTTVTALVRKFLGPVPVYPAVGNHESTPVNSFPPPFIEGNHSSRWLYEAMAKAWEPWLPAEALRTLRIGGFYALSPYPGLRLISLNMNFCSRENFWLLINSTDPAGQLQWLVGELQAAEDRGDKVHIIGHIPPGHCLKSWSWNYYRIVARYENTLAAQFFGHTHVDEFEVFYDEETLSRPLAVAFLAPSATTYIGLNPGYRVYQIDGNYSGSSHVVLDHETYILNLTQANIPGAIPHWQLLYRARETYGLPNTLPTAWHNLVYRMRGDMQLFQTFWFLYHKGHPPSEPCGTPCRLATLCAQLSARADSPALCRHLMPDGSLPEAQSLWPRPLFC
The experiment can be described thus: Inhibition of mmLDL-stimulated acid sphingomyelinase in human PBMC lysates using BODIPY FL C5-sphingomyelin as substrate preincubated for 30 mins followed by mmLDL stimulation measured after 2 hrs by HPLC method.

The subject of experiment [6] is MONO-MAC-6. As to the kind of experiment: Downregulation of IL-6 mRNA expression level in human MONO-MAC-6 cells at 5 uM incubated for 30 mins measured after 2 hrs by qRT-PCR method relative to control. It counts as functional. (In general: In qPCR the cycle at which signal appears reflects the starting amount.)
The subject of experiment [7] is MONO-MAC-6. As to the kind of experiment: Upregulation of IL23A mRNA expression level in human MONO-MAC-6 cells at 5 uM incubated for 30 mins measured after 4 hrs by qRT-PCR method relative to control. It counts as functional.
In experiment [8] the test system is MONO-MAC-6. The experiment can be described thus: Downregulation of CCL20 mRNA expression level in LPS-stimulated human MONO-MAC-6 cells at 5 uM preincubated for 30 mins followed by LPS stimulation measured after 6 hrs by oligonucleotide array hybridization assay (reference value: 5.78). It counts as functional. Summed up: as §1
Experiment [9] has as its system MONO-MAC-6. As to the kind of experiment: Downregulation of CCL20 mRNA expression level in human MONO-MAC-6 cells at 5 uM incubated for 30 mins measured after 6 hrs by oligonucleotide array hybridization assay relative to control. It counts as functional. Summed up:
as §1

The target of experiment [10] is T2, Sphingomyelin phosphodiesterase (Homo sapiens) (UniProt P17405).
T2 sequence (whole entry): T1 sequence (P17405 whole entry)
The experiment can be described thus: Inhibition of TNFalpha-stimulated acid sphingomyelinase in human PBMC lysates at 2 to 50 uM preincubated for 30 mins followed by TNFalpha stimulation measured after 4 hrs by YO-PRO-1/Hoechst 33342 staining based assay.

For experiment [11], the system named is MONO-MAC-6. As to the kind of experiment: Downregulation of CXCL3 mRNA expression level in human MONO-MAC-6 cells at 5 uM incubated for 30 mins measured after 4 hrs by oligonucleotide array hybridization assay relative to control. It counts as functional. Summed up: as §1
The test system of experiment [12] is MONO-MAC-6. As to the kind of experiment: Upregulation of IL23A mRNA expression level in LPS-stimulated human MONO-MAC-6 cells at 5 uM preincubated for 30 mins followed by LPS stimulation measured after 2 hrs by qRT-PCR method (reference value: 1.39). It counts as functional.
Experiment [13] deals with T3, Acid ceramidase (Homo sapiens) (UniProt Q13510).
T3 sequence (whole entry): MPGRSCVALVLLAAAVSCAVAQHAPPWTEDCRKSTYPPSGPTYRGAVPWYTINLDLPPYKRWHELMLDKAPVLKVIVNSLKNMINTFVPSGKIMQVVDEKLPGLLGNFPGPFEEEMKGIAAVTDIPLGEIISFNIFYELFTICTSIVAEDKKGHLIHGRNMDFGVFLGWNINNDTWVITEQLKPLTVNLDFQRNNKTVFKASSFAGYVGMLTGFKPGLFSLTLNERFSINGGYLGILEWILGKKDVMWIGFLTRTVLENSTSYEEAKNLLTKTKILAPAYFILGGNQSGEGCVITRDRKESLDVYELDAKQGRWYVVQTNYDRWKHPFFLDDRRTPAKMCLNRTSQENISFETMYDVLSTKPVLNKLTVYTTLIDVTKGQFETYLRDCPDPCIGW
The experiment can be described thus: Inhibition of exogenous C6-ceramid-stimulated acid ceramidase in human PBMC assessed as ratio of C24:1-ceramide/lipid phosphate level at 10 uM preincubated for 30 mins followed by C6-ceramid stimulation measured after 4 hrs by HPLC method (reference value: 2.65). It counts as cell-based. Summed up:
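Human macrophages from primary culture were preincubated 30 min with 10 µM compound. They were then stimulated 4 h with mmLDL (54 µg/mL), TNFalpha (3 ng/mL) or exogenous C6-ceramide (10 µM), or left unstimulated. Individual ceramide species (C16 and C24:1) were quantified in the cell lipid extracts.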

Experiment [14] deals with MONO-MAC-6. As to the kind of experiment: Downregulation of CCL4 mRNA expression level in human MONO-MAC-6 cells at 5 uM incubated for 30 mins measured after 4 hrs by oligonucleotide array hybridization assay relative to control. It counts as functional. Summed up:
as §1

Experiment [15] has as its system MONO-MAC-6. The experiment can be described thus: Downregulation of PTGS2 mRNA expression level in LPS-stimulated human MONO-MAC-6 cells at 5 uM preincubated for 30 mins followed by LPS stimulation measured after 6 hrs by oligonucleotide array hybridization assay (reference value: 3.58). It counts as functional. Summed up: as §1

Active and inactive are the calls of the source. The rule behind the calls is not given here.

A word on the IC50: it is the point on the concentration scale where inhibition reaches its midpoint. Regarding `COc1ccc(CCN(C)CCCn2c3ccccc3c3ccccc32)cc1`, the “fold change (FC)” value is 4.54 in the experiment with MONO-MAC-6 [1]; 1.46 in the experiment with MONO-MAC-6 [2]; 2.28 in the experiment with MONO-MAC-6 [3]; 2.34 in the experiment on MONO-MAC-6 [4]; 2.15 in the experiment with MONO-MAC-6 [6]; 1.39 in the experiment on MONO-MAC-6 [7]. The “fold change (FC)” value in the experiment with MONO-MAC-6 [8] turned out to be 1.07; in the experiment on MONO-MAC-6 [9], 5.68; in the experiment on MONO-MAC-6 [11], 1.21; in the experiment with MONO-MAC-6 [12], 1.87; in the experiment on MONO-MAC-6 [14], 1.55; in the experiment with MONO-MAC-6 [15], 1.06. Besides, the Activity in the experiment on PBMC is reported as 19%. Moreover, the IC50 in [5] is 13 to 17 µM. For the same molecule, in [10], the inhibition result is “Active”. The Ratio in experiment [13] worked out at 2.65.
